Bioassay records: PubChem BioAssay, The Scripps Research Institute Molecular Screening Center
Only some compounds are listed: those with a hit (about 1.9% of all), similar ones and a draw of the others.
DNA FID counter = fluorescent intercalator displacement, NS3 helicase counter-screen; DNA fluorescent intercalator displacement, fluorescence; 290,000 tested, 0.17% active; AID 1845; inhibition, % at 7.9 µM; in the data active = inhibition above about 37%;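 also: 0% = vehicle and 100% = reference compound; higher means more ethidium bromide displaced from hairpin DNA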
IMP-1 inh = blocks Pseudomonas aeruginosa IMP-1 metallo-beta-lactamase; purified IMP-1, nitrocefin hydrolysis, epi-absorbance fluorescence; inhibition, % at 5.6 µM; 290,000 tested, 0.45% active; AID 1556;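 active = inhibition above the mean plus 3 SD of all compounds in the same screening run, cut at about 4.5% in these data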;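 also: 0% = IMP-1 with DMSO and 100% = DMSO wells lacking enzyme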
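Assay system: purified IMP-1; Quantity: IMP-1 0.2 nM before substrate addition; Medium: HEPES buffer pH 7.1 with ZnSO4 and Brij 35; Incubation: 15 min enzyme–compound preincubation, then 25 min nitrocefin reaction, 25 °C; Signal: fluorescence quenching readout, ex 480/em 530 nm; Controls: DMSO with and without IMP-1; Repeats: singlicate testing.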
VIM-2 inhibitor = blocks Pseudomonas aeruginosa VIM-2 metallo-beta-lactamase; purified VIM-2, nitrocefin hydrolysis, epi-absorbance fluorescence; inhibition, % at 5.6 µM; 290,000 tested, 0.89% active; AID 1527;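 active = inhibition above the mean of all tested compounds plus 3 SD, cutoff set per screening run, cut at about 7.5% in these data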;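 also: red hydrolysis product quenches plate fluorescence so inhibitors raise well fluorescence; 0% = enzyme with DMSO and 100% = DMSO without enzyme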
HCV NS3 hel inh = HCV NS3 helicase inhibition. NS3 helicase DNA unwinding, Cy5 molecular beacon fluorescence. inhibition, % at 10.9 µM. 290,000 tested, 0.56% active. AID 1800;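 active = inhibition above the mean of all tested compounds plus 3 SD, set per campaign, cut at about 35% in these data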;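 also: 0% = DMSO wells and 100% = thioflavine S control wells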
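Compound dosing – single dose, 10.9 µM nominal final, DMSO 0.8% final · System – NS3 helicase fragment of HCV · Buffer or medium – MOPS pH 6.5, MgCl2, DTT, Tween20, BSA · Signal – Cy5 beacon fluorescence read at start and 1 h · Also added – annealed dual-labelled DNA beacon duplex, ATP-started · Schedule – 1 h at 25 °C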
An asterisk follows results filed as active.

For CCOC(=O)N1CCN(C(=O)c2ccc3c(c2)N(C)C(=O)/C(=C\c2ccc(OCC)c(OC)c2)S3)CC1 the results were DNA FID counter -69, IMP-1 inh -4, VIM-2 inhibitor -1 and HCV NS3 hel inh -9.
`CC(=O)c1ccc(C(=O)Nc2ccc3c(c2)C(=O)NC3=O)cc1` gave DNA FID counter -9, IMP-1 inh 6.1*, VIM-2 inhibitor 0 and HCV NS3 hel inh 26.
Cc1c(CCC(=O)O)c(=O)oc2c(C)c3occ(-c4ccc(Cl)cc4)c3cc12 was read as DNA FID counter -26, IMP-1 inh 5.3*, VIM-2 inhibitor 7 and HCV NS3 hel inh 18.
For Cc1ccc2c(c1)c1c3n2CCN(CC(N)=O)C3CCC1 (configuration not stated) the results were DNA FID counter -13, IMP-1 inh 0, VIM-2 inhibitor 2 and HCV NS3 hel inh 2.
`c1coc(-c2nnc3sc(-c4cccs4)nn23)c1` gave DNA FID counter -11, IMP-1 inh 0, VIM-2 inhibitor 7.9* and HCV NS3 hel inh 4.
Screening CCOC(=O)c1c[nH]c2c(Cl)ccc(Cl)c2c1=O returned DNA FID counter 0, IMP-1 inh 0, VIM-2 inhibitor 8.6* and HCV NS3 hel inh 6.
Screening N#Cc1cc2cc3c(cc2nc1N1CCOCC1)OCO3 returned DNA FID counter -4, IMP-1 inh 4.5*, VIM-2 inhibitor -1 and HCV NS3 hel inh 10.
COc1ccc(C2=CSC3=NCCN23)cc1OC was read as DNA FID counter 1, IMP-1 inh -4, VIM-2 inhibitor 9.0* and HCV NS3 hel inh 21.
`Cc1ncsc1CCSc1nc2ccccc2c(=O)n1C` gave DNA FID counter -23, IMP-1 inh -3, VIM-2 inhibitor 21* and HCV NS3 hel inh 1.
`Cc1ccc(N2C(SCC(=O)O)=NC(=Nc3cccc(C)c3)C23CCCC3)cc1` gave DNA FID counter -2, IMP-1 inh -2, VIM-2 inhibitor -2 and HCV NS3 hel inh -13.
For CN(C)C(=O)c1cc(C(=O)c2c(F)cccc2F)c[nH]1 the results were DNA FID counter -3, IMP-1 inh 0, VIM-2 inhibitor 1 and HCV NS3 hel inh 13.
Screening O=C(Nc1ccccc1)Nc1n[nH]c2nnc(-c3ccccc3)c(-c3ccccc3)c12 returned DNA FID counter -13, IMP-1 inh 21*, VIM-2 inhibitor 0 and HCV NS3 hel inh 2.
c1ccc(-c2nnc3ccc(N4CCC5(CC4)OCCO5)nn23)cc1 was read as DNA FID counter -28, IMP-1 inh -2, VIM-2 inhibitor 8.7* and HCV NS3 hel inh -7.
`O=C(NC1CCCCCC1)C1CCCN(S(=O)(=O)c2cccs2)C1` (configuration not stated) gave DNA FID counter -2, IMP-1 inh -2, VIM-2 inhibitor 0 and HCV NS3 hel inh 0.
`O=C(O)c1ccc2cccnc2c1O` gave DNA FID counter 3, IMP-1 inh 0, VIM-2 inhibitor 10* and HCV NS3 hel inh 4.
S=C(Nc1cccnc1)Nc1cccc2cnccc12 was read as DNA FID counter 4, IMP-1 inh -3, VIM-2 inhibitor 5 and HCV NS3 hel inh 9.
For CCOc1cc(CNc2ncc(-c3ccc(OC)cc3)n2C)ccc1O the results were DNA FID counter 8, IMP-1 inh 4.8*, VIM-2 inhibitor 0 and HCV NS3 hel inh -11.
For O=C1c2ccccc2C(=O)N1CCCCN(C(=O)c1ccc([N+](=O)[O-])cc1)c1ccc(Cl)cc1 the results were DNA FID counter -22, IMP-1 inh 37*, VIM-2 inhibitor 1 and HCV NS3 hel inh -7.
`Cc1ccc(S(=O)(=O)N2CCN(C(=O)c3ccnn3C)CC2)cc1C` gave DNA FID counter -19, IMP-1 inh -2, VIM-2 inhibitor -1 and HCV NS3 hel inh -5.
For COc1ccc(N2CCN(C(=O)c3cc4c(C)nc5ccccc5c4o3)CC2)cc1 the results were DNA FID counter -27, IMP-1 inh 0, VIM-2 inhibitor 4 and HCV NS3 hel inh -13.
O=C(NCc1ccco1)c1nn2c(C(F)(F)F)cc(-c3cccs3)nc2c1Cl was read as DNA FID counter -4, IMP-1 inh -2, VIM-2 inhibitor 2 and HCV NS3 hel inh 3.
Cc1cc(NC(=O)c2ccc3c(c2)OCO3)no1 was read as DNA FID counter -2, IMP-1 inh 4.7*, VIM-2 inhibitor 1 and HCV NS3 hel inh 2.
